Assay results published in ChEMBL document CHEMBL3091318, “Potent and broad-spectrum antibacterial activity of indole-based bisamidine antibiotics: synthesis and SAR of novel analogs of MBX 1066 and MBX 1090” (2013).

Legend:
Assay type in all cases: functional
Escherichia coli [1] = assay: Antimicrobial activity against TolC efflux-deficient Escherichia coli K-12 after 16 to 20 hrs by broth microdilution method
In short: (§1)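 CLSI broth microdilution. Log-phase cultures grown in cation-adjusted Mueller–Hinton broth and seeded at 1×10^5 CFU/mL. Plates incubated at 37 °C with shaking for 16–20 h. DMSO stocks of compound were diluted into medium to 1% DMSO final. Growth was read as OD600. MIC (μg/ml) is the lowest concentration with no apparent growth, averaged over at least 3 assays.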

Escherichia coli [2] = assay: Antimicrobial activity against efflux pump-positive Escherichia coli K-12 after 16 to 20 hrs by broth microdilution method; in short: as §1
Pseudomonas aeruginosa [3] = assay: Antimicrobial activity against efflux pump mexAB-oprM-deficient Pseudomonas aeruginosa PAO1 after 16 to 20 hrs by broth microdilution method; in short: as §1
Enterococcus faecalis [4] = assay: Antimicrobial activity vancomycin-resistant Enterococcus faecalis ATCC 51575 after 16 to 20 hrs by broth microdilution method
In short: (§2)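 CLSI broth microdilution. Log-phase cultures in cation-adjusted Mueller–Hinton broth were seeded at 1×10^5 CFU/mL and incubated at 37 °C with shaking for 16–20 h. Compounds were diluted from DMSO stocks to a final 1% DMSO. Growth was read as OD600, and MIC was taken as the lowest concentration with no apparent growth. At least 3 runs were done, and the average MIC is reported in μg/ml.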

Staphylococcus aureus [5] = assay: Antimicrobial activity against Staphylococcus aureus ATCC 25923 after 16 to 20 hrs by broth microdilution method; in short: as §2
Staphylococcus aureus [6] = assay: Antimicrobial activity methicillin-resistant against Staphylococcus aureus clinical isolate 1094 after 16 to 20 hrs by broth microdilution method
Enterococcus faecalis [7] = assay: Antimicrobial activity Enterococcus faecalis ATCC 29212 after 16 to 20 hrs by broth microdilution method; in short: as §1
Bacillus anthracis = assay: Antimicrobial activity against Bacillus anthracis Sterne after 16 to 20 hrs by broth microdilution method; in short: as §2
Pseudomonas aeruginosa [8] = assay: Antimicrobial activity against efflux pump-positive Pseudomonas aeruginosa PAO1 ATCC BAA-47 after 16 to 20 hrs by broth microdilution method; in short: as §1
Pseudomonas aeruginosa [9] = assay: Ratio of MBX 1066 MIC to compound MIC for Pseudomonas aeruginosa PAO1 ATCC BAA-47 after 16 to 20 hrs by broth microdilution method
Escherichia coli [10] = assay: Ratio of MBX 1066 MIC to compound MIC for Escherichia coli K-12 after 16 to 20 hrs by broth microdilution method
Acinetobacter baumannii = assay: Antimicrobial activity against Acinetobacter baumannii ATCC 19606 after 16 to 20 hrs by broth microdilution method; in short: as §1
Haemophilus influenzae = assay: Antimicrobial activity against Haemophilus influenzae ATCC 10211 after 16 to 20 hrs by broth microdilution method
In short: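 Broth microdilution per CLSI in Haemophilus Test Medium at 37 °C under 5% CO₂ for 16–20 h, seeded at 1×10^5 CFU/mL. Compound was added from DMSO stocks to 1% DMSO final. Growth was read as OD600. MIC (μg/ml) is the lowest concentration without apparent growth, averaged from at least 3 runs.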

Klebsiella pneumoniae = assay: Antimicrobial activity against Klebsiella pneumoniae ATCC 13882 after 16 to 20 hrs by broth microdilution method; in short: as §1
Escherichia coli [11] = assay: Selectivity ratio of MIC for efflux pump-positive Escherichia coli K-12 to MIC for TolC efflux-deficient Escherichia coli K-12
Pseudomonas aeruginosa [12] = assay: Selectivity ratio of MIC for efflux pump-positive Pseudomonas aeruginosa PAO1 ATCC BAA-47 to MIC for efflux pump mexAB-oprM-deficient Pseudomonas aeruginosa PAO1

Which results are given for `O=C(O)C(F)(F)F.c1cc2cc(-c3ccc(-c4cc5ccc(C6=NCCCN6)cc5[nH]4)cc3)[nH]c2cc1C1=NCCCN1`?
MIC (Escherichia coli [1]): 0.16 µg/mL; MIC (Escherichia coli [2]): 0.16 µg/mL; MIC (Pseudomonas aeruginosa [3]): 0.31 µg/mL; MIC (Enterococcus faecalis [4]): 0.08 µg/mL; MIC (Staphylococcus aureus [5]): 0.08 µg/mL; MIC (Staphylococcus aureus [6]): 0.08 µg/mL; MIC (Enterococcus faecalis [7]): 0.08 µg/mL; MIC (Bacillus anthracis): 0.08 µg/mL; MIC (Pseudomonas aeruginosa [8]): 0.31 µg/mL; Ratio (Pseudomonas aeruginosa [9]): >20; Ratio (Escherichia coli [10]): 10; MIC (Acinetobacter baumannii): 2.5 µg/mL; MIC (Haemophilus influenzae): 0.31 µg/mL; MIC (Klebsiella pneumoniae): 0.31 µg/mL

What does the source list for `O=C(O)C(F)(F)F.c1cc2cc(-c3ccc(-c4cc5ccc(C6=NCCN6)cc5[nH]4)cc3)[nH]c2cc1C1=NCCN1`?
MIC (Escherichia coli [1]): 0.16 µg/mL; MIC (Escherichia coli [2]): 1.25 µg/mL; MIC (Pseudomonas aeruginosa [3]): 1.25 µg/mL; MIC (Enterococcus faecalis [4]): 0.16 µg/mL; MIC (Staphylococcus aureus [5]): 0.16 µg/mL; MIC (Staphylococcus aureus [6]): 0.16 µg/mL; MIC (Enterococcus faecalis [7]): 0.16 µg/mL; MIC (Bacillus anthracis): 0.31 µg/mL; MIC (Pseudomonas aeruginosa [8]): 7.5 µg/mL; Ratio (Escherichia coli [11]): 8; Ratio (Pseudomonas aeruginosa [12]): 6; MIC (Acinetobacter baumannii): > 80 µg/mL; MIC (Haemophilus influenzae): 0.63 µg/mL; MIC (Klebsiella pneumoniae): 0.31 µg/mL
